Measured values from ChEMBL document CHEMBL3526118, “Combination of GSH trapping and time-dependent inhibition assays as a predictive method of drugs generating highly reactive metabolites” (Drug Metab Dispos, 2011).

Columns and labels:
Liver microsome [1] = assay: Covalent binding in human liver microsomes measured per mg of protein using radiolabelled compound at 10 uM after 1 hr incubation by liquid scintillation counting
CYP1A2 = target: T1, CYP1A2 (Homo sapiens, UniProt P05177); assay: in vitro
T1 sequence (P05177 whole entry): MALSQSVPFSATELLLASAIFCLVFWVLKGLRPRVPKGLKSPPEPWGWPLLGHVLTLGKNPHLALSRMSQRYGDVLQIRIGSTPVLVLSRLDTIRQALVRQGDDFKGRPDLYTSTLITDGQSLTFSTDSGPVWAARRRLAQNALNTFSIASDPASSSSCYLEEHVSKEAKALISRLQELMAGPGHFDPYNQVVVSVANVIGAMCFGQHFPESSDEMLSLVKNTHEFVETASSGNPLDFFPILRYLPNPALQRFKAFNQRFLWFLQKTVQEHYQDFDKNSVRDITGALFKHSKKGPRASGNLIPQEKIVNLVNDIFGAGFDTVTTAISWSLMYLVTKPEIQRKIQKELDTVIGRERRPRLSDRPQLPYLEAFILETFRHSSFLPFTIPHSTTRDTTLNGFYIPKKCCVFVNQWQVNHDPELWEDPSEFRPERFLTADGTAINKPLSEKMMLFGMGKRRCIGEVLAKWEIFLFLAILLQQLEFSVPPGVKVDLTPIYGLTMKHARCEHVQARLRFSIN

CYP2B6 [2] = target: T2, CYP2B6 (Homo sapiens, UniProt P20813); assay: in vitro
T2 sequence (P20813 whole entry): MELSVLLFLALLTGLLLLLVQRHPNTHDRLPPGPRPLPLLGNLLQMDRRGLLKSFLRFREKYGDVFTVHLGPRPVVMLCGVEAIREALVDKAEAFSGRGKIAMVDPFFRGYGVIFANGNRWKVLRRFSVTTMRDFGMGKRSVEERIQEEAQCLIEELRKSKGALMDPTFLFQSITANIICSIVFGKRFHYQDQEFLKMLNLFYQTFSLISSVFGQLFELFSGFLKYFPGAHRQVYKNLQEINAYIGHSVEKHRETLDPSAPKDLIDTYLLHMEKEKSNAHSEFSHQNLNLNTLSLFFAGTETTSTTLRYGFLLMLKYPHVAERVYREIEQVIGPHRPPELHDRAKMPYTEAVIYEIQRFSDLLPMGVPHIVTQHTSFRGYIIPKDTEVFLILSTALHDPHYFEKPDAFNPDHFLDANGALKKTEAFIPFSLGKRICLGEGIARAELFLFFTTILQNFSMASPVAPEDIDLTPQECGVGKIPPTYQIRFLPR

CYP2C9 [3] = target: T3, CYP2C9 (Homo sapiens, UniProt P11712); assay: Time dependent inhibition of CYP2C9 (unknown origin) at 10 uM by LC/MS system; format: ADME
T3 sequence (P11712 whole entry): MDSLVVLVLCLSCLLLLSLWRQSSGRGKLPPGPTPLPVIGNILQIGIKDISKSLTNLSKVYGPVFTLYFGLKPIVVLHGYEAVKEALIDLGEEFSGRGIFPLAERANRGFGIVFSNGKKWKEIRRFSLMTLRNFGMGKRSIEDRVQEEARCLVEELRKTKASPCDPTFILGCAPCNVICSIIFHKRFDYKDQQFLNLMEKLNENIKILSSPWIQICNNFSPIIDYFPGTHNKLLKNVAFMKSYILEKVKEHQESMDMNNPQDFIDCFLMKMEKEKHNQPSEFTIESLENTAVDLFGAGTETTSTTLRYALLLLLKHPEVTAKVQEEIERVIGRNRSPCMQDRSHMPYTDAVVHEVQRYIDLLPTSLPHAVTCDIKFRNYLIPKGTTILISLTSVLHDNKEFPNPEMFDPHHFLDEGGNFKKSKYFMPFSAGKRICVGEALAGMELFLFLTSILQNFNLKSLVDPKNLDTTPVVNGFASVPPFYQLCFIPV
In short: (§1)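 Human liver microsomes at 1.0 mg/mL were preincubated 0 or 30 min with compound and NADPH-generating system in 0.1 M sodium phosphate, then diluted ten-fold into incubation containing 200 μM tolbutamide (final) for 10 min to probe CYP2C9. Percent of matched no-inhibitor control was determined at each time. Inactivation = 100 × [1 − ratio of 30-min to 0-min values]; 10% threshold.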

CYP2C8 [4] = target: T4, CYP2C8 (Homo sapiens, UniProt P10632); assay: in vitro
T4 sequence (P10632 whole entry): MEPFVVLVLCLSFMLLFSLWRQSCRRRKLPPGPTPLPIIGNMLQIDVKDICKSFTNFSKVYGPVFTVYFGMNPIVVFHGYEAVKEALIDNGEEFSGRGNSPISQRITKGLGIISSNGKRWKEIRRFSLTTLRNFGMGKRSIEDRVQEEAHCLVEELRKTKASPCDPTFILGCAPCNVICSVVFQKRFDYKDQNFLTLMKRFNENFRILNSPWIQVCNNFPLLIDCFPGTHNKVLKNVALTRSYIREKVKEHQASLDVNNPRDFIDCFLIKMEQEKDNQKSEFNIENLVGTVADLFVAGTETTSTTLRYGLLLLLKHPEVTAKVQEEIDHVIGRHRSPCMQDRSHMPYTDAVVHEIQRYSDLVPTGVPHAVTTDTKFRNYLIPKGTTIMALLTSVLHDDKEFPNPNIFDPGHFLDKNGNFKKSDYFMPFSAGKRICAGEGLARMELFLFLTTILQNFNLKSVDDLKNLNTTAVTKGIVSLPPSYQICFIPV

Liver microsome [5] = conditions: human, microsomes, 100 µM
[6] = Intrinsic clearance for reactive metabolites formation per mg of protein based on cytochrome P450 (unknown origin) inactivation rate by TDI assay; conditions: human
CYP3A4 [7] = target: T5, CYP3A4 (Homo sapiens, UniProt P08684); assay: in vitro
T5 sequence (P08684 whole entry): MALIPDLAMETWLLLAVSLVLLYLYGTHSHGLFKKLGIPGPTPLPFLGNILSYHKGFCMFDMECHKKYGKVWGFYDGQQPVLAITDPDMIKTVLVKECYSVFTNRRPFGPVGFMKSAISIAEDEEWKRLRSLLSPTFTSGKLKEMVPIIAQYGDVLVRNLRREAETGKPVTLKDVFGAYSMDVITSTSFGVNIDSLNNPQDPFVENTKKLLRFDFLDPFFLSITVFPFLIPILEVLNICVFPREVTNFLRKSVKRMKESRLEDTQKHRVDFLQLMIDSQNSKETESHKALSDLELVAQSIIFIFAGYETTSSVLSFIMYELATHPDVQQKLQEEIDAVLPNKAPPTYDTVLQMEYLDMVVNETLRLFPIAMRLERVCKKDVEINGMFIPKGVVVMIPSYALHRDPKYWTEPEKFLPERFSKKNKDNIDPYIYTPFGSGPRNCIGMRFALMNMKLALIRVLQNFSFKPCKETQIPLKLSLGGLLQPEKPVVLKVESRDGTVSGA

[8] = Intrinsic clearance for reactive metabolites formation assessed as summation of [3H]GSH adduct formation rate-based reactive metabolites formation and cytochrome P450 (unknown origin) inactivation rate-based reactive metabolites formation; conditions: human
CYP2D6 [9] = target: T6, CYP2D6 (Homo sapiens, UniProt P10635); assay: in vitro
T6 sequence (P10635 whole entry): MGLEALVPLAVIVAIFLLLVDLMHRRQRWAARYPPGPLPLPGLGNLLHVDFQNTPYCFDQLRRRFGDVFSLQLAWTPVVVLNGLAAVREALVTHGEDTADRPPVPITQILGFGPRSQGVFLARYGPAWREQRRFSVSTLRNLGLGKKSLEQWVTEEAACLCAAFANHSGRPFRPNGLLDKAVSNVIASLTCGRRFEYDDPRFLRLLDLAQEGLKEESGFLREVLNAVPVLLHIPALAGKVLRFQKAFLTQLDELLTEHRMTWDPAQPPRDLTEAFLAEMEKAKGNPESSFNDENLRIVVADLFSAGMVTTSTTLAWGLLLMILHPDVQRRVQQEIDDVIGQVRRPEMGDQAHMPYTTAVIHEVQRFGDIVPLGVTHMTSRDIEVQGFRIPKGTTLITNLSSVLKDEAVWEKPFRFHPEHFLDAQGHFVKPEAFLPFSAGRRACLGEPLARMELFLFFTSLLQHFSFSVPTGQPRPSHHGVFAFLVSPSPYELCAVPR

CYP2C19 = CYP2C19 (Homo sapiens, UniProt P33261); assay: in vitro
CYP2C19, sequence (P33261 whole entry): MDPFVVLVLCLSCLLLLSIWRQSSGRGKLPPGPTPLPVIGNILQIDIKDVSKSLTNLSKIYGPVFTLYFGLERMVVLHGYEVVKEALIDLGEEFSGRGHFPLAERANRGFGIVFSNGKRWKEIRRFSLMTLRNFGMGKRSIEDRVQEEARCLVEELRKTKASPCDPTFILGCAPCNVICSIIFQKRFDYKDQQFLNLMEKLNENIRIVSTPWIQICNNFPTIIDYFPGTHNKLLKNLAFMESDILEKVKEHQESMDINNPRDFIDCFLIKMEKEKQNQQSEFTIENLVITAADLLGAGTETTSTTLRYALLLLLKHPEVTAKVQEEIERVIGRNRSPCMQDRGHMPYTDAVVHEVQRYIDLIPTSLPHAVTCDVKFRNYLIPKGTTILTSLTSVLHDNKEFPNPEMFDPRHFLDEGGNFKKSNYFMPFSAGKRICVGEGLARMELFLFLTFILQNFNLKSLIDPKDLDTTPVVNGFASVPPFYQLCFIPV

Liver microsome [10] = assay: Metabolic activation in human liver microsomes assessed as [3H]GSH adduct formation rate measured per mg of protein at 100 uM by [3H]GSH trapping assay
CYP2B6 [11] = target: T2, CYP2B6; assay: Time dependent inhibition of CYP2B6 (unknown origin) at 3 uM by LC/MS system; format: ADME
CYP3A4 [12] = target: T5, CYP3A4; assay: Time dependent inhibition of CYP3A4 (unknown origin) at 10 uM by LC/MS system; format: ADME
In short: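 CYP3A4: human liver microsomes at 0.5 mg/mL in preincubation, 0.1 M sodium phosphate, NADPH-generating system, 0 or 30 min. Ten-fold dilution into incubation with 2.5 μM midazolam (final), 10 min. Each value is relative to the matched control without inhibitor. % enzyme inactivation = 100 × [1 − %control(30 min)/%control(0 min)]; 10% threshold.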

CYP2D6 [13] = target: T6, CYP2D6; assay: Time dependent inhibition of CYP2D6 (unknown origin) at 30 uM by LC/MS system; format: ADME
In short: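 Preincubation with HLMs at 1.0 mg/mL in 0.1 M sodium phosphate plus NADPH-generating system for 0 or 30 min, then tenfold dilution into incubation containing 30 μM dextromethorphan for 10 min; chromatographic read-out. Activity relative to controls without inhibitor; inactivation = 100×[1 − %control(30 min)/%control(0 min)], threshold 10%. Initial 100 μM lowered where reversible inhibition was strong.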

CYP2C9 [14] = target: T3, CYP2C9; assay: Time dependent inhibition of CYP2C9 (unknown origin) at 30 uM by LC/MS system; format: ADME; in short: as §1
CYP2C8 [15] = target: T4, CYP2C8; assay: Time dependent inhibition of CYP2C8 (unknown origin) at 30 uM by LC/MS system; format: ADME
In short: (§2)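 CYP2C8 in human liver microsomes (1.0 mg/mL in preincubation), 0.1 M sodium phosphate, NADPH-generating system. Preincubation 0 or 30 min, then ten-fold dilution into incubation with 10 μM paclitaxel (final) for 10 min. Activity is taken relative to the matched no-inhibitor control. % inactivation = 100 × [1 − %control(30 min)/%control(0 min)]; threshold 10%.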

CYP2D6 [16] = target: T6, CYP2D6; assay: Time dependent inhibition of CYP2D6 (unknown origin) at 10 uM by LC/MS system; format: ADME
In short: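 CYP2D6 activity was measured with 30 μM dextromethorphan (final) after 0 or 30 min preincubation of compound with human liver microsomes (1.0 mg/mL) and NADPH-generating system in 0.1 M sodium phosphate. A ten-fold dilution was followed by a 10-min incubation. % inactivation = 100 × [1 − %control(30 min)/%control(0 min)]; threshold 10%.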

CYP2C9 [17] = target: T3, CYP2C9; assay: in vitro
CYP2C8 [18] = target: T4, CYP2C8; assay: Time dependent inhibition of CYP2C8 (unknown origin) at 3 uM by LC/MS system; format: ADME; in short: as §2
CYP2B6 [19] = target: T2, CYP2B6; assay: Time dependent inhibition of CYP2B6 (unknown origin) at 10 uM by LC/MS system; format: ADME
In short: (§3)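 CYP2B6 in human liver microsomes (1.0 mg/mL in preincubation), 0.1 M sodium phosphate, NADPH-generating system. Preincubation 0 or 30 min, then ten-fold dilution into incubation solution containing 50 μM bupropion (final) for 10 min. Activity is expressed as percent of the matched no-inhibitor control. % inactivation = 100 × [1 − control(30 min)/control(0 min)]; threshold 10%.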

CYP2B6 [20] = target: T2, CYP2B6; assay: Time dependent inhibition of CYP2B6 (unknown origin) at 30 uM by LC/MS system; format: ADME; in short: as §3
CYP2C8 [21] = target: T4, CYP2C8; assay: Time dependent inhibition of CYP2C8 (unknown origin) at 10 uM by LC/MS system; format: ADME
In short: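 CYP2C8 in human liver microsomes (1.0 mg/mL in preincubation), 0.1 M sodium phosphate, NADPH-generating system. Preincubation 0 or 30 min, then ten-fold dilution into incubation with 10 μM paclitaxel (final) for 10 min.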

Row | Compound | PB (Liver microsome [1]) | inhibition at 100 µM (CYP1A2) | inhibition at 100 µM (CYP2B6 [2]) | inhibition at 100 µM (CYP2C8 [4]) | CLH (Liver microsome [5]) | clearance [6] | inhibition at 100 µM (CYP3A4 [7]) | clearance [8] | inhibition at 100 µM (CYP2D6 [9]) | inhibition at 100 µM (CYP2C19; microsomes) | Drug metabolism (Liver microsome [10]) | inhibition at 10 µM (CYP3A4 [12]) | inhibition at 100 µM (CYP2C19; human liver microsomes) | inhibition at 100 µM (CYP2C9 [17]) | other results
1 | O=C(O)COc1ccc(C(=O)c2cccs2)c(Cl)c1Cl | 436.7 pmol | < 10% | < 10% | < 10% | 0.042 µL/min/mg | 0.069 µL/min/mg | < 10% | 0.111 µL/min/mg | < 10% | 35% | 4.2 pmol/min | – | – | – | inhibition at 10 µM (CYP2C9 [3]): 28%
2 | CCOC(=O)C1=C(COCCN)NC(C)=C(C(=O)OC)C1c1ccccc1Cl (stereo unspecified) [AMLODIPINE] | 7.1 pmol | < 10% | – | < 10% | – | – | 42% | – | < 10% | – | metabolite_not_detected | < 10% | < 10% | – | inhibition at 3 µM (CYP2B6 [11]): < 10%; inhibition at 30 µM (CYP2D6 [13]): < 10%; inhibition at 30 µM (CYP2C9 [14]): < 10%
3 | CCN(CC)Cc1cc(Nc2ccnc3cc(Cl)ccc23)ccc1O [AMODIAQUINE] | 208.1 pmol | < 10% | < 10% | – | 0.021 µL/min/mg | – | < 10% | 0.021 µL/min/mg | – | < 10% | 2.1 pmol/min | – | – | < 10% | inhibition at 30 µM (CYP2C8 [15]): < 10%; inhibition at 10 µM (CYP2D6 [16]): < 10%
4 | CCc1oc2ccccc2c1C(=O)c1cc(Br)c(O)c(Br)c1 [BENZBROMARONE] | 389.9 pmol | 12% | – | – | 0.03 µL/min/mg | 0.002 µL/min/mg | – | 0.032 µL/min/mg | < 10% | – | 3 pmol/min | < 10% | < 10% | – | inhibition at 3 µM (CYP2C8 [18]): < 10%; inhibition at 10 µM (CYP2B6 [19]): < 10%
5 | Cc1ccc(-c2cc(C(F)(F)F)nn2-c2ccc(S(N)(=O)=O)cc2)cc1 [CELECOXIB] | 13 pmol | < 10% | – | < 10% | – | – | – | – | – | < 10% | metabolite_not_detected | < 10% | – | – | inhibition at 30 µM (CYP2D6 [13]): < 10%; inhibition at 30 µM (CYP2B6 [20]): < 10%; inhibition at 30 µM (CYP2C9 [14]): < 10%
6 | CCc1ccc(CCOc2ccc(CC3SC(=O)NC3=O)cc2)nc1 (stereo unspecified) [PIOGLITAZONE] | 353 pmol | < 10% | 38% | – | – | 0.036 µL/min/mg | 61% | 0.036 µL/min/mg | < 10% | – | metabolite_not_detected | – | < 10% | < 10% | inhibition at 30 µM (CYP2C8 [15]): < 10%
7 | CN(CCOc1ccc(CC2SC(=O)NC2=O)cc1)c1ccccn1 (stereo unspecified) [ROSIGLITAZONE] | 516.1 pmol | < 10% | < 10% | – | 0.022 µL/min/mg | 0.028 µL/min/mg | – | 0.048 µL/min/mg | – | – | 2.2 pmol/min | – | < 10% | < 10% | inhibition at 10 µM (CYP2C8 [21]): < 10%
8 | COc1cc(C(=O)NS(=O)(=O)c2ccccc2C)ccc1Cc1cn(C)c2ccc(NC(=O)OC3CCCC3)cc12 [ZAFIRLUKAST] | 36.4 pmol | 11% | – | – | – | 0.207 µL/min/mg | – | 0.207 µL/min/mg | < 10% | – | metabolite_not_detected | 43% | < 10% | – | inhibition at 3 µM (CYP2C8 [18]): < 10%; inhibition at 10 µM (CYP2C9 [3]): < 10%; inhibition at 10 µM (CYP2B6 [19]): < 10%
